Assay results published in ChEMBL document CHEMBL1146089, “Development of the first potential covalent inhibitors of anandamide cellular uptake” (J Med Chem, 2006).

What was measured:
[1] = test system: RBL-2H3; experiment: Inhibition of uptake of [14C]anandamide co-incubated with RBL2H3 cells expressing AEA membrane transporter; format: functional, cell-based; details: Rattus norvegicus
Outline: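 RBL-2H3 cells incubated with [14C]AEA for 5 min at 37 °C with increasing compound concentrations, sometimes after a 10 min preincubation with compound. Uptake was taken as residual [14C]AEA in the medium after CHCl3/CH3OH 2:1 extraction and scintillation counting. Nonspecific binding was measured with 100 µM AEA. IC50 calculated, mean ± SE, N = 3.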

[2] = test system: RBL-2H3; experiment: Inhibition of uptake of [14C]anandamide pre-incubated for 1 hr with intact RBL2H3 cells expressing AEA membrane transporter; format: functional, cell-based; details: Rattus norvegicus
Outline: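 RBL-2H3 cells preincubated with compound 60 min at 25 °C under normal lab light. Cells then washed 3× with medium containing 0.2% BSA and 2× with BSA-free medium, then given [14C]AEA for 5 min without inhibitor. Uptake was taken as residual [14C]AEA in the medium (CHCl3/CH3OH 2:1 extraction, scintillation counting). IC50, N = 3.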

[3] = molecular target: T1, Fatty-acid amide hydrolase 1 (Rattus norvegicus, UniProt P97612); experiment: Inhibition of [14C]anandamide hydrolysis in rat brain membrane in the absence of UV irradiation; format: functional, cell membranes
T1 sequence (P97612 whole entry): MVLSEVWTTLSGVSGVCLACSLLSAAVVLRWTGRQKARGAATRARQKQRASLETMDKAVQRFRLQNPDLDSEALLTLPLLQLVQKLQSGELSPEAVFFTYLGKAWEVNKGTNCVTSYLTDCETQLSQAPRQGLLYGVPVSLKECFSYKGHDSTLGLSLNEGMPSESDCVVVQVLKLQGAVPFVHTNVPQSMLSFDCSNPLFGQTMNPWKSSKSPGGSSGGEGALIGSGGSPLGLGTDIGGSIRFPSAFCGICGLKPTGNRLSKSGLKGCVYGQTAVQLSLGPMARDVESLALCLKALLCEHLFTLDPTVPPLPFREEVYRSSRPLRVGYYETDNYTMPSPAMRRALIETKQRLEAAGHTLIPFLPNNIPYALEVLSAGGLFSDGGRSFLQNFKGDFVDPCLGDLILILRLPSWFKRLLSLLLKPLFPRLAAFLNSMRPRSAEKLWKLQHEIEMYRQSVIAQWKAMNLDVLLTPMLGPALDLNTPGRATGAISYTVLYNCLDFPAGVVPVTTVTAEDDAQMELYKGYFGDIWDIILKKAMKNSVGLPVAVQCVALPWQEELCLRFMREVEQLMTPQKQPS

[4] = molecular target: T1, Fatty-acid amide hydrolase 1; experiment: Inhibition of [14C]anandamide hydrolysis in rat brain membrane
[5] = test system: C6; experiment: Inhibition of [14C]anandamide uptake in C6 cells expressing AEA membrane transporter under UV irradiation at 5 uM; format: functional; details: Rattus norvegicus, C6, light or radiation study
Outline: (§1)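 Rat C6 glioma cells preincubated with compound 8 min at 25 °C, either in the dark or under UV light (315-400 nm, 125W). Cells then washed 3× with medium containing 0.2% BSA and 2× with BSA-free medium, then given [14C]AEA for 5 min with no inhibitor present. Uptake was taken as residual [14C]AEA in the medium (CHCl3/CH3OH 2:1 extraction, scintillation counting). Nonspecific binding was measured with 100 µM AEA. Values are % inhibition, mean ± SE, N = 3 or 6.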

[6] = test system: C6; experiment: Inhibition of [14C]anandamide uptake in C6 cells expressing AEA membrane transporter in dark at 5 uM; format: functional; details: Rattus norvegicus; outline: as §1
[7] = test system: C6; experiment: Inhibition of [14C]anandamide uptake in C6 cells expressing AEA membrane transporter in dark at 10 uM; format: functional; details: Rattus norvegicus; outline: as §1
[8] = test system: C6; experiment: Inhibition of [14C]anandamide uptake in C6 cells expressing AEA membrane transporter under UV irradiation at 10 uM; format: functional; details: Rattus norvegicus, C6, light or radiation study; outline: as §1

Compound | IC50 [1] [µM] | IC50 [3] [µM] | IC50 [4] [µM] | other results
O=C(CCCCCCC/C=C\CCCCCCCCBr)N[C@H](CO)Cc1ccc(O)cc1 | 10.2 | – | – | IC50 [2]: > 25 µM
CCCCCCCC/C=C\CCCCCCCC(=O)N[C@H](Cc1ccc(O)cc1)C(=O)CI | > 25 | > 50 | > 50 | –
CCCCCCCC/C=C\CCCCCCCC(=O)N[C@H](Cc1ccc(O)cc1)C(=O)COC(=O)c1c(Cl)cccc1Cl | 7.5 | > 50 | > 50 | IC50 [2]: > 25 µM
N#CCCCCCCCC/C=C\CCCCCCCC(=O)N[C@H](CO)Cc1ccc(O)cc1 | 23.1 | – | – | –
CCCCCCCC/C=C\CCCCCCCC(=O)N[C@@H](Cc1ccc(O)cc1)C(=O)CCl | 10 | > 50 | > 50 | IC50 [2]: > 25 µM
[N-]=[N+]=Nc1ccc(I)cc1C(=O)OCC/C=C\CCCCCCCC(=O)N[C@H](CO)Cc1ccc(O)cc1 | 11 | > 50 | > 50 | inhibition at 10 µM [7]: 32.8%; inhibition at 10 µM [8]: 60%
N#CCCCCCCCC/C=C\CCCCCCCC(=O)N[C@@H](CO)Cc1ccc(O)cc1 | > 25 | – | – | –
O=C(CCCCCCC/C=C\CCOC(=O)c1ccccc1)N[C@H](CO)Cc1ccc(O)cc1 | > 25 | > 50 | > 50 | –
O=C(CCCCCCC/C=C\CCCCCCCCI)N[C@H](CO)Cc1ccc(O)cc1 | 10.8 | – | – | IC50 [2]: > 25 µM
CCCCCCCC/C=C\CCCCCCCC(=O)N[C@H](Cc1ccc(O)cc1)C(=O)CCl | > 25 | > 50 | > 50 | –
CCCCCCCC/C=C\CCCCCCCC(=O)N[C@@H](Cc1ccc(O)cc1)C(=O)COC(=O)c1c(Cl)cccc1Cl | 16.1 | > 50 | > 50 | IC50 [2]: > 25 µM
O=C(CCCCCCC/C=C\CCCCCCCCI)N[C@@H](CO)Cc1ccc(O)cc1 | 14 | – | – | IC50 [2]: > 25 µM
CCCCCCCC/C=C\CCCCCCCC(=O)N[C@@H](Cc1ccc(O)cc1)C(=O)CI | > 25 | > 50 | > 50 | –

Second part, led by results:

IC50 [1] [µM] | IC50 [3] [µM] | IC50 [4] [µM] | Compound | other results
10 | – | – | CCCCCCCC/C=C/CCCCCCCC(=O)N[C@H](CO)Cc1ccc(C(=O)c2ccccc2)cc1 | –
8.1 | – | – | CCCCCCCC/C=C\CCCCCCCC(=O)N[C@@H](CO)Cc1ccc(C(=O)c2ccc(O)cc2)cc1 | –
6 | – | – | CCCCCCCC/C=C\CCCCCCCC(=O)N[C@H](CO)Cc1ccc(C(=O)c2ccccc2)cc1 | inhibition at 5 µM [5]: 30.3%; inhibition at 5 µM [6]: 37.5%; inhibition at 10 µM [7]: 65.8%; inhibition at 10 µM [8]: 57.2%
> 25 | – | – | CCCCCCCC/C=C\CCCCCCCC(=O)N[C@@H](CO)Cc1ccc(C(=O)C=[N+]=[N-])cc1 | –
20.1 | – | – | O=C(CCCCCCC/C=C\CCCCCCCCBr)N[C@@H](CO)Cc1ccc(O)cc1 | –
> 25 | – | – | CCCCCCCC/C=C\CCCCCCCC(=O)N[C@H](CO)Cc1ccc(C(=O)C=[N+]=[N-])cc1 | –
> 25 | – | – | CCCCCCCC/C=C\CCCCCCCC(=O)N[C@H](CO)Cc1ccc(C(=O)CCl)cc1 | –
10.1 | – | – | CCCCCCCC/C=C\CCCCCCCC(=O)N[C@H](CO)Cc1ccc(C(=O)c2ccc(O)cc2)cc1 | inhibition at 5 µM [5]: 68.6%; inhibition at 5 µM [6]: 28.3%; inhibition at 10 µM [7]: 73.6%; inhibition at 10 µM [8]: 73.2%
